In PMC10582670 (Clinical and Translational Science, 2023):
Values joined by “and” are separate entries in the source; they are usually repeats but may differ in a detail not shown here. Equal entries are not always repeated.

Tested on: healthy volunteers
Experiment: Safety and tolerability
Format: in vivo, human
Procedure, shortened: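 Healthy volunteers aged 18–55 y, BMI 18–30 kg/m², randomised double-blind 8:2 to once-daily oral drug or placebo for up to 14 days, with follow-up visits on days 21 and 42. Treatment-emergent AEs coded with MedDRA 23.1 and graded with the WHO toxicity scale, alongside ECGs, laboratory tests and vital signs. The safety population was all subjects receiving at least one dose.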

[1] = SAD (fasted) All GDC-8264, n = 28

O=C(c1nc2n(n1)[C@H](c1ccccc1)C[C@@H]2F)C1CC1 [GDC‐8264]
No. of TEAEs (SAD (fasted) 75 mg, n = 5): 8
No. of deaths (SAD (fasted) 75 mg, n = 5): 0 no. of subjects (%)
No. of subjects with at least one Related TEAE (SAD (fasted) 75 mg, n = 5): 1 (20.0) no. of subjects (%)
No. of subjects with at least one Serious TEAE (SAD (fasted) 75 mg, n = 5): 0 no. of subjects (%)
No. of subjects with at least one TEAE (SAD (fasted) 75 mg, n = 5): 3 (60.0) no. of subjects (%)
No. of subjects withdrawn from study due to a TEAE (SAD (fasted) 75 mg, n = 5): 0 no. of subjects (%)
TEAE Abdominal pain (SAD (fasted) 75 mg, n = 5): 0 no. of subjects (%)
TEAE Back pain (SAD (fasted) 75 mg, n = 5): 1 (20.0) no. of subjects (%)
TEAE Catheter site pain (SAD (fasted) 75 mg, n = 5): 0 no. of subjects (%)
TEAE Dermatitis contact (SAD (fasted) 75 mg, n = 5): 2 (40.0) no. of subjects (%)
TEAE Diarrhea (SAD (fasted) 75 mg, n = 5): 0 no. of subjects (%)
TEAE Dizziness (SAD (fasted) 75 mg, n = 5): 0 no. of subjects (%)
TEAE Dyspepsia (SAD (fasted) 75 mg, n = 5): 0 no. of subjects (%)
TEAE Gastrointestinal sounds abnormal (SAD (fasted) 75 mg, n = 5): 1 (20.0) no. of subjects (%)
TEAE Gingivitis (SAD (fasted) 75 mg, n = 5): 0 no. of subjects (%)
TEAE Headache (SAD (fasted) 75 mg, n = 5): 0 no. of subjects (%)
TEAE Medical device site dermatitis (SAD (fasted) 75 mg, n = 5): 0 no. of subjects (%)
TEAE Myalgia (SAD (fasted) 75 mg, n = 5): 1 (20.0) no. of subjects (%)
TEAE Nausea (SAD (fasted) 75 mg, n = 5): 2 (40.0) no. of subjects (%)
TEAE Presyncope (SAD (fasted) 75 mg, n = 5): 0 no. of subjects (%)
TEAE Somnolence (SAD (fasted) 75 mg, n = 5): 0 no. of subjects (%)
No. of TEAEs (SAD (fasted) 150 mg, n = 5): 6
No. of deaths (SAD (fasted) 150 mg, n = 5): 0 no. of subjects (%)
No. of subjects with at least one Related TEAE (SAD (fasted) 150 mg, n = 5): 3 (60.0) no. of subjects (%)
No. of subjects with at least one Serious TEAE (SAD (fasted) 150 mg, n = 5): 0 no. of subjects (%)
No. of subjects with at least one TEAE (SAD (fasted) 150 mg, n = 5): 4 (80.0) no. of subjects (%)
No. of subjects withdrawn from study due to a TEAE (SAD (fasted) 150 mg, n = 5): 0 no. of subjects (%)
TEAE Abdominal pain (SAD (fasted) 150 mg, n = 5): 0 no. of subjects (%)
TEAE Back pain (SAD (fasted) 150 mg, n = 5): 0 no. of subjects (%)
TEAE Catheter site pain (SAD (fasted) 150 mg, n = 5): 0 no. of subjects (%)
TEAE Dermatitis contact (SAD (fasted) 150 mg, n = 5): 1 (20.0) no. of subjects (%)
TEAE Diarrhea (SAD (fasted) 150 mg, n = 5): 0 no. of subjects (%)
TEAE Dizziness (SAD (fasted) 150 mg, n = 5): 0 no. of subjects (%)
TEAE Dyspepsia (SAD (fasted) 150 mg, n = 5): 0 no. of subjects (%)
TEAE Gastrointestinal sounds abnormal (SAD (fasted) 150 mg, n = 5): 1 (20.0) no. of subjects (%)
TEAE Gingivitis (SAD (fasted) 150 mg, n = 5): 0 no. of subjects (%)
TEAE Headache (SAD (fasted) 150 mg, n = 5): 1 (20.0) no. of subjects (%)
TEAE Medical device site dermatitis (SAD (fasted) 150 mg, n = 5): 0 no. of subjects (%)
TEAE Myalgia (SAD (fasted) 150 mg, n = 5): 0 no. of subjects (%)
TEAE Nausea (SAD (fasted) 150 mg, n = 5): 1 (20.0) no. of subjects (%)
TEAE Presyncope (SAD (fasted) 150 mg, n = 5): 0 no. of subjects (%)
TEAE Somnolence (SAD (fasted) 150 mg, n = 5): 0 no. of subjects (%)
No. of TEAEs (SAD (fasted) 225 mg, n = 6): 7
No. of deaths (SAD (fasted) 225 mg, n = 6): 0 no. of subjects (%)
No. of subjects with at least one Related TEAE (SAD (fasted) 225 mg, n = 6): 0 no. of subjects (%)
No. of subjects with at least one Serious TEAE (SAD (fasted) 225 mg, n = 6): 0 no. of subjects (%)
No. of subjects with at least one TEAE (SAD (fasted) 225 mg, n = 6): 3 (50.0) no. of subjects (%)
No. of subjects withdrawn from study due to a TEAE (SAD (fasted) 225 mg, n = 6): 0 no. of subjects (%)
TEAE Abdominal pain (SAD (fasted) 225 mg, n = 6): 0 no. of subjects (%)
TEAE Back pain (SAD (fasted) 225 mg, n = 6): 0 no. of subjects (%)
TEAE Catheter site pain (SAD (fasted) 225 mg, n = 6): 0 no. of subjects (%)
TEAE Dermatitis contact (SAD (fasted) 225 mg, n = 6): 0 no. of subjects (%)
TEAE Diarrhea (SAD (fasted) 225 mg, n = 6): 0 no. of subjects (%)
TEAE Dizziness (SAD (fasted) 225 mg, n = 6): 0 no. of subjects (%)
TEAE Dyspepsia (SAD (fasted) 225 mg, n = 6): 0 no. of subjects (%)
TEAE Gastrointestinal sounds abnormal (SAD (fasted) 225 mg, n = 6): 0 no. of subjects (%)
TEAE Gingivitis (SAD (fasted) 225 mg, n = 6): 0 no. of subjects (%)
TEAE Headache (SAD (fasted) 225 mg, n = 6): 0 no. of subjects (%)
TEAE Medical device site dermatitis (SAD (fasted) 225 mg, n = 6): 2 (33.3) no. of subjects (%)
TEAE Myalgia (SAD (fasted) 225 mg, n = 6): 1 (16.7) no. of subjects (%)
TEAE Nausea (SAD (fasted) 225 mg, n = 6): 0 no. of subjects (%)
TEAE Presyncope (SAD (fasted) 225 mg, n = 6): 1 (16.7) no. of subjects (%)
TEAE Somnolence (SAD (fasted) 225 mg, n = 6): 0 no. of subjects (%)
No. of TEAEs [1]: 33
No. of deaths [1]: 0 no. of subjects (%)
No. of subjects with at least one Related TEAE [1]: 4 (14.3) no. of subjects (%)
No. of subjects with at least one Serious TEAE [1]: 0 no. of subjects (%)
No. of subjects with at least one TEAE [1]: 19 no. of subjects (%) and 19 (67.9) no. of subjects (%)
No. of subjects withdrawn from study due to a TEAE [1]: 0 no. of subjects (%)
TEAE Abdominal pain [1]: 2 (7.1) no. of subjects (%)
TEAE Back pain [1]: 1 (3.6) no. of subjects (%)
TEAE Catheter site pain [1]: 1 (3.6) no. of subjects (%)
TEAE Dermatitis contact [1]: 4 (14.3) no. of subjects (%)
TEAE Diarrhea [1]: 0 no. of subjects (%)
TEAE Dyspepsia [1]: 1 (3.6) no. of subjects (%)
TEAE Gastrointestinal sounds abnormal [1]: 2 (7.1) no. of subjects (%)
TEAE Gingivitis [1]: 0 no. of subjects (%)
TEAE Headache [1]: 4 (14.3) no. of subjects (%)
TEAE Medical device site dermatitis [1]: 2 (7.1) no. of subjects (%)
TEAE Myalgia [1]: 2 (7.1) no. of subjects (%)
TEAE Nausea [1]: 3 (10.7) no. of subjects (%)
TEAE Presyncope [1]: 2 (7.1) no. of subjects (%)
TEAE Somnolence [1]: 0 no. of subjects (%)
No. of TEAEs (SAD (high fat) 75 mg, n = 5): 4
No. of deaths (SAD (high fat) 75 mg, n = 5): 0 no. of subjects (%)
No. of subjects with at least one Related TEAE (SAD (high fat) 75 mg, n = 5): 0 no. of subjects (%)
No. of subjects with at least one Serious TEAE (SAD (high fat) 75 mg, n = 5): 0 no. of subjects (%)
No. of subjects with at least one TEAE (SAD (high fat) 75 mg, n = 5): 2 (40.0) no. of subjects (%)
No. of subjects withdrawn from study due to a TEAE (SAD (high fat) 75 mg, n = 5): 0 no. of subjects (%)
TEAE Abdominal pain (SAD (high fat) 75 mg, n = 5): 0 no. of subjects (%)
TEAE Back pain (SAD (high fat) 75 mg, n = 5): 0 no. of subjects (%)
TEAE Catheter site pain (SAD (high fat) 75 mg, n = 5): 0 no. of subjects (%)
TEAE Dermatitis contact (SAD (high fat) 75 mg, n = 5): 1 (20.0) no. of subjects (%)
TEAE Diarrhea (SAD (high fat) 75 mg, n = 5): 0 no. of subjects (%)
TEAE Dizziness (SAD (high fat) 75 mg, n = 5): 0 no. of subjects (%)
TEAE Dyspepsia (SAD (high fat) 75 mg, n = 5): 0 no. of subjects (%)
TEAE Gastrointestinal sounds abnormal (SAD (high fat) 75 mg, n = 5): 0 no. of subjects (%)
TEAE Gingivitis (SAD (high fat) 75 mg, n = 5): 0 no. of subjects (%)
TEAE Headache (SAD (high fat) 75 mg, n = 5): 1 (20.0) no. of subjects (%)
TEAE Medical device site dermatitis (SAD (high fat) 75 mg, n = 5): 0 no. of subjects (%)
TEAE Myalgia (SAD (high fat) 75 mg, n = 5): 0 no. of subjects (%)
TEAE Nausea (SAD (high fat) 75 mg, n = 5): 1 (20.0) no. of subjects (%)
TEAE Presyncope (SAD (high fat) 75 mg, n = 5): 0 no. of subjects (%)
TEAE Somnolence (SAD (high fat) 75 mg, n = 5): 0 no. of subjects (%)
changes in clinical laboratory results, vital signs, ECGs, or physical examinations (SAD and MAD stages): no significant changes
severity of adverse events in GDC-8264-treated subjects (both stages (SAD and MAD)): mild
